Laboratory results from ChEMBL document CHEMBL1123734, “Resolution, absolute stereochemistry, and enantioselective activity of nomifensine and hexahydro-1H-indeno[1,2-b]pyridines” (J Med Chem, 1987).
Several values for one entry are separate records, joined by “and”; a condition that tells them apart may be missing. Identical values can stand only once.

What was measured:
[1] = test system: Mus musculus; experiment: Antidepressant potential was assessed by the potentiation of yohimbine-induced toxicity in mice by intraperitoneal administration; format: functional
In short: (§1)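 Male NMRI mice (SPF-71, KF), 20-30 g, were randomized into groups of 10. Compounds were dissolved in 1% methylcellulose, dosed at 10 mL/kg, and given ip 30 min before yohimbine hydrochloride (20 mg/kg sc). Deaths were counted after 18 h. ED50 was the dose at which 50% of animals died.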

[2] = test system: Mus musculus; experiment: Antidepressant potential was assessed by the potentiation of yohimbine-induced toxicity in mice by intraperitoneal administration; Inactive; format: functional; conditions: ip; in short: as §1
[3] = test system: Mus musculus; experiment: Antidepressant potential was assessed by the prevention of tetrabenazine-induced ptosis in mice by intraperitoneal administration; format: functional
In short: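 Male NMRI mice (SPF-71, KF), 20-30 g, randomly assigned to groups of 10. Compounds dissolved in 1% methylcellulose and given ip at 10 mL/kg body weight. Ptosis procedure follows an earlier cited method.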

[4] = test system: Mus musculus; experiment: Antidepressant potential was assessed by the prevention of tetrabenazine-induced ptosis in mice by intraperitoneal administration; Inactive; format: functional; conditions: ip
[5] = (§2) Lethal dose (toxicity) was determined by intraperitoneal administration in mice; format: organism-based; conditions: mouse, in vivo, ip
In short: (§3)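 Male NMRI mice (SPF-71, KF), 20-30 g, randomly assigned to groups of 10. Compounds were dissolved in 1% methylcellulose and given intraperitoneally at 10 mL/kg body weight.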

[6] = test system: Mus musculus; experiment: as §2; format: organism-based; conditions: in vivo, ip; in short: as §3
[7] = species on record: Rattus norvegicus; experiment: In vitro inhibition of [14C]norepinephrine uptake into rat hypothalamus; format: functional, organism-based
[8] = species on record: Rattus norvegicus; experiment: In vitro inhibition of [3H]5-HT uptake into rat whole brain; format: functional, organism-based
[9] = species on record: Rattus norvegicus; experiment: In vitro inhibition of [3H]dopamine uptake into rat corpus striatum; format: functional, organism-based
[10] = test system: Mus musculus; experiment: Antidepressant potential was assessed by the potentiation of yohimbine-induced toxicity in mice by intraperitoneal administration.; format: functional; in short: as §1
[11] = test system: Mus musculus; experiment: (§4) Lethal dose (toxicity) was determined by intraperitoneal administration in mice.; format: organism-based; conditions: in vivo, ip; in short: as §3
[12] = test system: Mus musculus; experiment: Antidepressant potential was assessed by the prevention of tetrabenazine-induced ptosis in mice by intraperitoneal administration.; format: functional
[13] = as §4; format: organism-based; conditions: mouse, in vivo, ip; in short: as §3
[14] = Mus musculus, ip, read-out: ED50

Compound	ED50 [1] [mg/kg]	LD50 [5] [mg/kg]	LD50 [6]	IC50 [7]	IC50 [8] [nM]	IC50 [9]	ED50 [10]	LD50 [11] [mg/kg]	other results
CCCN1CCC[C@@H]2[C@@H](c3ccccc3)c3ccccc3[C@@H]21	1.2	39	35 mg/kg	36 nM and 200 nM	> 10000	40 nM and 200 nM			ED50 [2]: 5 mg/kg; ED50 [3, 14]: 0.4 mg/kg; ED50 [4]: 5 mg/kg
CN1CCC[C@@H]2[C@@H](c3ccccc3)c3ccccc3[C@@H]21 (racemic)		46.7		120 nM	10000	100 nM			ED50 [1, 14]: 1.3 mg/kg; ED50 [3, 14]: 0.4 mg/kg
CN1Cc2c(N)cccc2C(c2ccccc2)C1 (stereo in doubt; (+)) [NOMIFENSINE]							0.55 mg/kg	49.5	
CN1CCC[C@@H]2[C@@H](c3ccccc3)c3ccccc3[C@@H]21	0.86		72 mg/kg and 91 mg/kg	500 nM and 60 nM		300 nM			ED50 [2]: 5 mg/kg; ED50 [3]: 0.37 mg/kg; ED50 [4]: 10 mg/kg
Nc1ccc([C@H]2c3ccccc3[C@@H]3NCCC[C@H]23)cc1 (racemic)				18 nM		44 nM	0.06 mg/kg	37	ED50 [12]: 0.044 mg/kg
CN1Cc2c(N)cccc2C(c2ccccc2)C1 (racemic) [NOMIFENSINE]							1.1 mg/kg	141	
CN1Cc2c(N)cccc2C(c2ccccc2)C1 (stereo in doubt; (-)) [NOMIFENSINE]							20.2 mg/kg	170	
CCCN1CCC[C@@H]2[C@@H](c3ccccc3)c3ccccc3[C@@H]21 (racemic)	3.5		57 mg/kg	410 nM	> 10000	110 nM			ED50 [3]: 0.8 mg/kg
Nc1ccc([C@H]2c3ccccc3[C@@H]3NCCC[C@H]23)cc1		78		5 nM and 15 nM		20 nM and 50 nM	0.07 mg/kg and 0.15 mg/kg		LD50 [13]: 43 mg/kg; IC50 ([8]; Rattus norvegicus, 1 h): > 10000 nM
